“And” between values parts separate entries of the source, which are not always exact repeats. Equal entries are not always repeated. Non-standard residues stand in square brackets, D forms with d. Residues, ends and D or L forms follow the SMILES beside them.
Test system: Fibroblast
Test: Multiplex assay against human fibroblast
Type: toxicity, cell-based
Method in brief: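 Tubulin, mitochondrial-mass and membrane-permeability phenotypes are per cents of healthy-nucleus cells. Cells were gated by CellPathfinder machine learning into Hoechst high-intensity objects or normal cells, normal cells into healthy, pyknosed or fragmented nuclei, and pyknosed cells into mitotic or apoptotic. Before that, live cells stained at seeding with Hoechst33342, BioTracker Green Microtubule Cytoskeleton Dye, MitoTracker Red and Annexin V Alexa Fluor 680 were imaged on a CQ1 microscope at 37°C and 5% CO2 after compound addition.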

[1] = 12 h, 1 µM, compound concentration 1 uM
[2] = 12 h, 10 µM, compound concentration 10 uM
[3] = 24 h, 1 µM, compound concentration 1 uM
[4] = 24 h, 10 µM, compound concentration 10 uM
[5] = 48 h, 1 µM, compound concentration 1 uM
[6] = 48 h, 10 µM, compound concentration 10 uM

O=C(Nc1cc(C(F)(F)F)cc(C(F)(F)F)c1)c1cc(Cl)ccc1O [IMD-0354]
Population Apoptotic (%) [1]: 6.12% and 12.9% | Population Fragmented Nuclei (%) [1]: 11.69% and 4.09% | Population Healthy Nuclei (%) [1]: 56.49% and 77.78% | Population Hoechst High Intensity Objects (%) [1]: 0% | Population Membrane Permeable-Phenotype (%) [1]: 4.6% and 8.27% | Population Mitochondria Different-Phenotype (%) [1]: 6.9% and 2.26% | Population Mitotic Cells (%) [1]: 93.88% and 87.1% | Population Normal (%) [1]: 100% | Population Pyknosed Nuclei (%) [1]: 31.82% and 18.13% | Population Tubulin-Different-Phenotype (%) [1]: 8.05% and 22.56% | Total Cell Count [1]: 154 and 171 | Population Apoptotic (%) [2]: 0% and 6.33% | Population Fragmented Nuclei (%) [2]: 23.45% and 22.08% | Population Healthy Nuclei (%) [2]: 49.56% and 45% | Population Hoechst High Intensity Objects (%) [2]: 0% | Population Membrane Permeable-Phenotype (%) [2]: 3.57% and 2.78% | Population Mitochondria Different-Phenotype (%) [2]: 0% and 6.48% | Population Mitotic Cells (%) [2]: 100% and 93.67% | Population Normal (%) [2]: 100% | Population Pyknosed Nuclei (%) [2]: 26.99% and 32.92% | Total Cell Count [2]: 226 and 240 | Population Apoptotic (%) [3]: 9.09% and 16.33% | Population Fragmented Nuclei (%) [3]: 10.5% and 2.76% | Population Healthy Nuclei (%) [3]: 59.12% and 70.17% | Population Hoechst High Intensity Objects (%) [3]: 0% | Population Membrane Permeable-Phenotype (%) [3]: 8.41% and 8.66% | Population Mitochondria Different-Phenotype (%) [3]: 2.8% and 0.79% | Population Mitotic Cells (%) [3]: 90.91% and 83.67% | Population Normal (%) [3]: 100% | Population Pyknosed Nuclei (%) [3]: 30.39% and 27.07% | Population Tubulin-Different-Phenotype (%) [3]: 14.02% and 25.2% | Total Cell Count [3]: 181 | Population Apoptotic (%) [4]: 7.58% and 18.81% | Population Fragmented Nuclei (%) [4]: 25.35% and 26.19% | Population Healthy Nuclei (%) [4]: 44.24% and 33.73% | Population Hoechst High Intensity Objects (%) [4]: 0% | Population Mitochondria Different-Phenotype (%) [4]: 0% and 1.18% | Population Mitotic Cells (%) [4]: 92.42% and 81.19% | Population Normal (%) [4]: 100% | Population Pyknosed Nuclei (%) [4]: 30.41% and 40.08% | Total Cell Count [4]: 217 and 252 | Population Apoptotic (%) [5]: 7.14% and 17.65% | Population Fragmented Nuclei (%) [5]: 19.1% and 8.99% | Population Healthy Nuclei (%) [5]: 49.44% and 71.91% | Population Hoechst High Intensity Objects (%) [5]: 0% | Population Membrane Permeable-Phenotype (%) [5]: 5.68% and 16.41% | Population Mitochondria Different-Phenotype (%) [5]: 9.09% and 0% | Population Mitotic Cells (%) [5]: 92.86% and 82.35% | Population Normal (%) [5]: 100% | Population Pyknosed Nuclei (%) [5]: 31.46% and 19.1% | Population Tubulin-Different-Phenotype (%) [5]: 18.18% and 32.03% | Total Cell Count [5]: 178 | Population Apoptotic (%) [6]: 32.47% and 70.37% | Population Fragmented Nuclei (%) [6]: 33.5% | Population Healthy Nuclei (%) [6]: 28% and 39.5% | Population Hoechst High Intensity Objects (%) [6]: 0% | Population Membrane Permeable-Phenotype (%) [6]: 17.86% and 22.78% | Population Mitochondria Different-Phenotype (%) [6]: 1.79% and 2.53% | Population Mitotic Cells (%) [6]: 67.53% and 29.63% | Population Normal (%) [6]: 100% | Population Pyknosed Nuclei (%) [6]: 38.5% and 27% | Population Tubulin-Different-Phenotype (%) [6]: 26.79% and 75.95% | Total Cell Count [6]: 200

CC(C)C[C@@H]1NC(=O)[C@@H](C(C)C)NC(=O)[C@@H]2CCCN2C(=O)[C@@H](CC(=O)O)NC(=O)[C@@H](Cc2c[nH]c3ccccc23)NC1=O [BQ-123] (cyclo(L[dW][dD]P[dV]))
Population Apoptotic (%) [1]: 57% and 21% | Population Fragmented Nuclei (%) [1]: 18% and 22% | Population Healthy Nuclei (%) [1]: 68% and 58% | Population Hoechst High Intensity Objects (%) [1]: 0% and 3% | Population Membrane Permeable-Phenotype (%) [1]: 1% and 5% | Population Mitochondria Different-Phenotype (%) [1]: 11% and 2% | Population Mitotic Cells (%) [1]: 42% and 78% | Population Normal (%) [1]: 100% and 96% | Population Pyknosed Nuclei (%) [1]: 13% and 18% | Population Tubulin-Different-Phenotype (%) [1]: 31% | Total Cell Count [1]: 105 and 157 | Population Apoptotic (%) [2]: 48% and 33% | Population Fragmented Nuclei (%) [2]: 15% and 30% | Population Healthy Nuclei (%) [2]: 65% and 48% | Population Hoechst High Intensity Objects (%) [2]: 2% | Population Membrane Permeable-Phenotype (%) [2]: 0% and 4% | Population Mitochondria Different-Phenotype (%) [2]: 9% and 3% | Population Mitotic Cells (%) [2]: 52% and 66% | Population Normal (%) [2]: 97% | Population Pyknosed Nuclei (%) [2]: 18% and 20% | Population Tubulin-Different-Phenotype (%) [2]: 33% and 46% | Total Cell Count [2]: 136 and 134 | Population Apoptotic (%) [3]: 53% and 24% | Population Fragmented Nuclei (%) [3]: 19% and 23% | Population Healthy Nuclei (%) [3]: 66% and 57% | Population Hoechst High Intensity Objects (%) [3]: 1% and 6% | Population Membrane Permeable-Phenotype (%) [3]: 0% and 3% | Population Mitochondria Different-Phenotype (%) [3]: 5% and 3% | Population Mitotic Cells (%) [3]: 46% and 75% | Population Normal (%) [3]: 98% and 93% | Population Pyknosed Nuclei (%) [3]: 14% and 18% | Population Tubulin-Different-Phenotype (%) [3]: 24% and 25% | Total Cell Count [3]: 107 and 166 | Population Apoptotic (%) [4]: 50% and 29% | Population Fragmented Nuclei (%) [4]: 19% and 27% | Population Healthy Nuclei (%) [4]: 64% and 50% | Population Hoechst High Intensity Objects (%) [4]: 8% and 0% | Population Membrane Permeable-Phenotype (%) [4]: 1% and 11% | Population Mitochondria Different-Phenotype (%) [4]: 5% and 3% | Population Mitotic Cells (%) [4]: 50% and 70% | Population Normal (%) [4]: 91% and 99% | Population Pyknosed Nuclei (%) [4]: 15% and 22% | Population Tubulin-Different-Phenotype (%) [4]: 32% and 50% | Total Cell Count [4]: 123 | Population Apoptotic (%) [5]: 50% and 52% | Population Fragmented Nuclei (%) [5]: 18% and 28% | Population Healthy Nuclei (%) [5]: 70% and 56% | Population Hoechst High Intensity Objects (%) [5]: 3% and 4% | Population Membrane Permeable-Phenotype (%) [5]: 0% and 2% | Population Mitochondria Different-Phenotype (%) [5]: 12% and 4% | Population Mitotic Cells (%) [5]: 50% and 48% | Population Normal (%) [5]: 96% and 95% | Population Pyknosed Nuclei (%) [5]: 11% and 15% | Population Tubulin-Different-Phenotype (%) [5]: 25% and 39% | Total Cell Count [5]: 109 and 172 | Population Apoptotic (%) [6]: 70% and 46% | Population Fragmented Nuclei (%) [6]: 26% and 45% | Population Healthy Nuclei (%) [6]: 59% and 42% | Population Hoechst High Intensity Objects (%) [6]: 5% and 6% | Population Membrane Permeable-Phenotype (%) [6]: 1% and 9% | Population Mitochondria Different-Phenotype (%) [6]: 5% and 3% | Population Mitotic Cells (%) [6]: 29% and 53% | Population Normal (%) [6]: 94% and 93% | Population Pyknosed Nuclei (%) [6]: 13% and 12% | Population Tubulin-Different-Phenotype (%) [6]: 38% and 51% | Total Cell Count [6]: 129 and 130

Reference: ChEMBL document CHEMBL5724801, “EUbOPEN Chemogenomics Library - Multiplex” (2024)
